What was measured:
HCT-15 = test: Cytotoxicity against human HCT15 cells after 48 hrs by SRB assay; type: cell-based; settings: HCT-15, 48 h
SK-MEL-2 = test: Cytotoxicity against human SK-MEL-2 cells after 48 hrs by SRB assay; type: cell-based; settings: SK-MEL-2, 48 h
C6 = test: Neuroprotective activity in rat C6 cells assessed as NGF secretion at 20 uM after 24 hrs by ELISA relative to control; type: functional
Summary of the method: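 C6 cells given 20 μM of each compound for 24 h. NGF secreted into the C6-conditioned medium quantified by ELISA, as a percentage of the untreated control (set at 100%). Means ± SD of three independent experiments.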

A549 = test: Cytotoxicity against human A549 cells after 48 hrs by SRB assay; type: cell-based; settings: A549, 48 h
[1] = Cytotoxicity against rat C6 cells assessed as cell viability at 20 uM after 24 hrs by MTT assay relative to control; type: cell-based; settings: read-out: Activity
Summary of the method: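 C6 cells treated with 20 μM of each compound. Viability determined by MTT assay and expressed as a percentage. Means ± SD of three independent experiments.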

SK-OV-3 = test: Cytotoxicity against human SKOV3 cells after 48 hrs by SRB assay; type: cell-based; settings: SK-OV-3, 48 h
BV-2 [2] = test: (§1) Cytotoxicity against mouse BV2 cells assessed as cell viability at 20 uM after 24 hrs by MTT assay relative to control; type: cell-based; settings: bv-2, 24 h, 20 µM
Summary of the method: (§2)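 BV-2 microglia exposed to 20 μM of each compound. Viability read by MTT and given as a percentage. Means ± SD of three independent experiments.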

BV-2 [3] = test: Antiinflammatory activity in mouse BV2 cells assessed as inhibition of LPS-induced nitrite production after 24 hrs by Griess assay; type: functional, cell-based; settings: BV-2, 24 h
Summary of the method: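 LPS-activated murine microglial BV-2 cells. IC50 taken as the concentration (μM) giving 50% inhibition of NO production. Means of three independent experiments, as means ± SD.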

[4] = as §1; type: cell-based, BV-2; settings: BV2 cells, read-out: Activity; summary of the method: as §2

O=C1C=C2C=C[C@@H]3C[C@@]2(O1)[C@@H]1CCC(=O)C(=O)N31
IC50 (HCT-15): > 10 µM
IC50 (SK-MEL-2): > 10 µM
Activity (C6): 172.7%
IC50 (A549): > 10 µM
viability at 24 h, 20 µM [1]: 101%
IC50 (SK-OV-3): > 10 µM

O=C1C=C2C=C[C@@H]3C[C@@]2(O1)[C@@]1(O)[C@H]2O[C@H]2CCN31
IC50 (HCT-15): 1.5 µM
IC50 (SK-MEL-2): 1.9 µM
IC50 (A549): 6.8 µM
IC50 (SK-OV-3): 3.4 µM
Activity (BV-2 [2]): Toxic

CO[C@H]1CCN2[C@@H]3C=CC4=CC(=O)O[C@]4(C3)[C@@H]2C1
IC50 (HCT-15): > 10 µM
IC50 (SK-MEL-2): > 10 µM
IC50 (A549): > 10 µM
IC50 (BV-2 [3]): 31.5 µM
IC50 (SK-OV-3): > 10 µM
viability at 24 h, 20 µM [4]: 88.7%

CO[C@H]1CCN2O[C@H]3C=CC[C@@]4(OC(=O)C=C34)[C@@H]2C1
IC50 (HCT-15): > 10 µM
IC50 (SK-MEL-2): > 10 µM
IC50 (A549): > 10 µM
IC50 (SK-OV-3): > 10 µM

O=C1C=C2C=CCC[C@]2(c2ccccn2)O1
IC50 (HCT-15): > 10 µM
IC50 (SK-MEL-2): > 10 µM
IC50 (A549): > 10 µM
IC50 (SK-OV-3): > 10 µM

O=C1C=C2C=C[C@@H]3C[C@@]2(O1)[C@@H]1[C@H]2O[C@H]2CCN31
IC50 (HCT-15): > 10 µM
IC50 (SK-MEL-2): > 10 µM
Activity (C6): 145.3%
IC50 (A549): > 10 µM
IC50 (BV-2 [3]): 12.6 µM
viability at 24 h, 20 µM [1]: 101%
IC50 (SK-OV-3): > 10 µM
viability at 24 h, 20 µM [4]: 92.8%

O=C1C=C2C=C[C@H](O)C[C@@H]2O1
IC50 (HCT-15): > 10 µM
IC50 (SK-MEL-2): > 10 µM
IC50 (A549): > 10 µM
IC50 (SK-OV-3): > 10 µM

O=C1C=C2C=C[C@H]3C[C@]2(O1)[C@H]1CCCCN1O3
IC50 (HCT-15): > 10 µM
IC50 (SK-MEL-2): > 10 µM
IC50 (A549): > 10 µM
IC50 (BV-2 [3]): 12.1 µM
IC50 (SK-OV-3): > 10 µM
viability at 24 h, 20 µM [4]: 96.7%

O=C1C=C2C=C[C@H](O)C[C@]2(c2ccccn2)O1
IC50 (HCT-15): > 10 µM
IC50 (SK-MEL-2): > 10 µM
IC50 (A549): > 10 µM
IC50 (SK-OV-3): > 10 µM

CO[C@H]1CCN2O[C@]34C=C[C@H](O)C[C@]3(OC(=O)C4)[C@@H]2C1
IC50 (HCT-15): > 10 µM
IC50 (SK-MEL-2): > 10 µM
IC50 (A549): > 10 µM
IC50 (SK-OV-3): > 10 µM

O=C1C=C2C=C[C@H]3C[C@@]2(O1)[C@@H]1C[C@@H](O)CCN1O3
IC50 (HCT-15): > 10 µM
IC50 (SK-MEL-2): > 10 µM
IC50 (A549): > 10 µM
IC50 (SK-OV-3): > 10 µM

CO[C@H]1CCN2[C@@H]3C=CC4=CC(=O)O[C@]4(C3)[C@H]2C1
IC50 (HCT-15): > 10 µM
IC50 (SK-MEL-2): > 10 µM
IC50 (A549): > 10 µM
IC50 (BV-2 [3]): 7.7 µM
IC50 (SK-OV-3): > 10 µM
viability at 24 h, 20 µM [4]: 108%

COc1cc([C@@H]2c3cc4c(cc3[C@@H](O[C@@H]3O[C@@H]5CO[C@@H](C)O[C@H]5[C@H](O)[C@H]3O)[C@H]3COC(=O)[C@H]23)OCO4)cc(OC)c1O [ETOPOSIDE]
IC50 (HCT-15): 0.3 µM
IC50 (SK-MEL-2): 0.3 µM
IC50 (A549): 0.7 µM
IC50 (SK-OV-3): 1.8 µM

CO[C@H]1CCN2O[C@@H]3C=CC4=CC(=O)O[C@]4(C3)[C@@H]2C1 [SECURINEGA AMAMINE D]
IC50 (HCT-15): > 10 µM
IC50 (SK-MEL-2): > 10 µM
IC50 (A549): > 10 µM
IC50 (BV-2 [3]): 23.9 µM
IC50 (SK-OV-3): > 10 µM
viability at 24 h, 20 µM [4]: 86.5%

O=C1C=C2C=C[C@@H]3C[C@@]2(O1)[C@H]1CCCCN31 [SECURININE]
IC50 (HCT-15): > 10 µM
IC50 (SK-MEL-2): > 10 µM
Activity (C6): 141.1%
IC50 (A549): > 10 µM
IC50 (BV-2 [3]): 1.1 µM
viability at 24 h, 20 µM [1]: 102%
IC50 (SK-OV-3): > 10 µM
viability at 24 h, 20 µM [4]: 101%

CCCCC/C=C/C(=O)CCc1ccc(O)c(OC)c1 [SHOGAOL]
Activity (C6): 138.7%
viability at 24 h, 20 µM [1]: 112%

CNC(=N)NCCC[C@H](N)C(=O)O [TILARGININE]
viability at 24 h, 20 µM [4]: 99.7%

From ChEMBL document CHEMBL4316661, “Securinega Alkaloids from the Twigs of Securinega suffruticosa and Their Biological Activities” (J Nat Prod, 2019)
